Compound activity: PubChem, several laboratories
This is a sample that favours compounds with a hit; in the whole collection about 11% have one here.
Diaphorase act – activates diaphorase or chemically reduces, flagging diaphorase assay artifacts | Diaphorase/resazurin coupled assay, resorufin fluorescence, 16 min; hits give high values; 1 = vehicle wells, 0 = NADH-free wells | activation factor at 20 µM | 190,000 tested, 0.005% active | AID 1229;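 active = diaphorase activity raised at least twofold by the compound at 20 µM; inactive = activation factor below 2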
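Material: bacterial diaphorase enzyme (C. kluyveri); amount: enzyme 0.07 U/mL final; reagent: NADH substrate 0.114 mM plus resazurin dye 0.1 mM, final; doses: single compound dose of 20 µM, 1% DMSO final; timing: 16 min enzyme reaction, ambient temperature; measured by: fluorescence of resorufin, 544 nm excitation, 590 nm emission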
WT yeast gro inh – growth inhibition of WT yeast, mitochondrial fusion screen; mitochondrial fusion phenotypic screen, WT strain; inhibition, % at 10 µM; 190,000 tested, 2.1% active; in the data active = inhibition above about 58%; tested in S. cerevisiae
Diaph inh CS – diaphorase inhibition or chemical oxidation counter-screen; diaphorase resazurin-to-resorufin fluorescence, NADH, 16 min; bacterial (C. kluyveri) enzyme, not human; inhibition, % at 20 µM; 190,000 tested, 0.69% active; AID 1217;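 active = primary screen inhibition at 20 µM above a set limit, cut at about 50% in these data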
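Assay system: diaphorase enzyme from Clostridium kluyveri; Input: enzyme working solution with 0.14 U/mL diaphorase; Timing: 16 min at room temperature; Technique: resorufin fluorescence, excitation 544 nm, emission 590 nm; Benchmarks: positive control minus NADH, DMSO neutral control.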
G6PDH counter – L. mesenteroides G6PDH inhibition counter-screen. inhibition, % at 5 µM. Purified L. mesenteroides G6PDH, diaphorase/resazurin coupled fluorescence, 45 min. AID 1020. 200,000 tested, 0.12% active
Lmaj promast – Leishmania major promastigote growth inhibition; Leishmania major promastigotes, resazurin fluorescence viability; inhibition, % at 10 µM; 200,000 tested, 9% active; AID 1063;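 also: promastigotes grown with compound for 44 hours at 28 °C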
Of the large screens only hits and unclear results are named; the others gave an inactive call. Rule as the data show it, unless noted: active = inhibition above about 50%; inactive = the rest.

Cc1ccc(N=Cc2cccc(O)c2O)c(C)c1	Diaph inh CS 66.7, G6PDH counter 54.5 (no result: WT yeast gro inh)
CCN1CCN(C(=O)c2ccc(COc3ccc(Cl)cc3)o2)CC1	Lmaj promast 84
CCOC(=O)N1CCC(N(CCN(C)C)C(=S)Nc2cccc(SC)c2)CC1	none
Nc1cccc2c1C(=O)N(CC(=O)NC13CC4CC(CC(C4)C1)C3)C2=O	none
O=C(c1ccc(CN2CCOCC2)cc1)N1CCC(Cc2ccccc2)CC1	Lmaj promast 87.4
Fc1cccc(NC(=S)N2CCCC2)c1	Lmaj promast 63
CC(Cc1cccs1)NC(=S)Nc1ccccc1 (centres undefined)	Lmaj promast 60
NCC(O)(c1ccc(Cl)cc1)c1ccc(Cl)cc1	Lmaj promast 94
Cc1ccc(CN2CCN(Cc3ccc(-n4cccn4)cc3)CC2CCO)cc1 (centres undefined)	Lmaj promast 61.7
CN(Cc1ccccc1)c1nc2c(c(=O)[nH]c(=O)n2C)n1CCOc1ccccc1	Lmaj promast 55
N#CCCn1cc(C(=O)N2CCCCC2)c(-c2cccc([N+](=O)[O-])c2)n1	none
CCN(CC)CCCNC(=O)c1cc2c(-c3ccc(Cl)cc3)nn(C)c2s1	Lmaj promast 100
COc1ccc(N2CCN(C(=O)c3cccnc3)CC2)c([N+](=O)[O-])c1	none
COc1cc(/C=C(/C(=O)c2cccs2)c2nc3ccccc3[nH]2)cc(OC)c1O	Lmaj promast 100
CCOc1ccc(N2C(=O)C3C(c4ccc(O)cc4)NC(CCSC)(C(=O)OC)C3C2=O)cc1 (centres undefined)	none
CCCC1(CCC)NC(=O)N(CC(=O)Nc2cccc(OC)c2)C1=O	WT yeast gro inh 63.8
O=C(CN1CCCC1=O)NC1(C(F)(F)F)NC(=O)N(Cc2ccccc2)C1=O (centres undefined)	none
CCOC(=O)c1c(NC(=O)C2CC(Cl)=CCC2C(=O)O)sc2c1CC(C)(C)OC2 (centres undefined)	none
COc1ccc(C(=O)COC(=O)CCN=C2NS(=O)(=O)c3ccccc32)cc1OC	none
COCCN(C(=S)Nc1ccc(C(C)C)cc1)C(C)c1cccs1 (centres undefined)	WT yeast gro inh 63.1
COc1cccc(/C=N/NC(=O)C(=O)Nc2ccccc2OC(F)(F)C(F)F)c1	none
CC(C)C(c1nnnn1Cc1ccccc1)N1CCN(Cc2ccco2)CC1 (centres undefined)	none
N#CC1=C(N2CCCCC2)c2cc3c(n2C1=O)CCCC3	none
Cc1ccccc1N=C1NC(=O)/C(=C/c2cccn2-c2cccc(C(=O)O)c2)S1	none
CC(=O)Nc1ccc(-c2csc(Nc3ccc(Cl)cn3)n2)cc1	Lmaj promast 59
Nc1nc(N2CCCCC2)nc2ccccc12	none
O=C(C1=C[C@@H](C2CC2)C[C@@H](OCc2ccc(CO)cc2)O1)N1CCN(Cc2ccc3c(c2)OCO3)CC1	none
CN(C)S(=O)(=O)c1cccc(NC(=O)Cn2cnc3ccccc3c2=O)c1	none
O=C1C=CC(=O)C(C2=C3C(=O)N(CCc4ccccc4)CC(=O)N3CCC2)=C1	none
CCN(CC)c1nc(-c2cccc(OC)c2O)nc2ccccc12	none
O=C(/C=C/c1ccccc1)NC(=S)Nc1ccccc1C(=O)NC1CCCCC1	Lmaj promast 99.5
COc1cc(C(=O)Nc2ccc(Cl)c(C(F)(F)F)c2)cc(OC)c1OC	Lmaj promast 80
Cc1ccc(CNC(=O)CCc2ccc(S(=O)(=O)NC3CCCCC3)cc2)cc1	Lmaj promast 73
CCOC(=O)C(=O)C1=C(N2CCOCC2)/C(=C\c2ccc(F)cc2)CC1	Lmaj promast 71.5
COc1ccc(OC)c(/C=N/NC(=O)CNC(=O)c2ccc(S(=O)(=O)N3CCOCC3)cc2)c1	Lmaj promast 64.9
CCCNC(=S)Nc1ccc(Oc2ccccc2)cc1	none
CCOCCCNC(=O)C1CCCN1S(=O)(=O)c1ccc(Cl)cc1 (centres undefined)	Lmaj promast 93.3
O=C(COc1ccc(-n2cnnn2)cc1)NC(=O)NCc1ccccc1	none
COc1cc(Cl)c(C)cc1NC(=O)CNC(C)c1ccccc1OC (centres undefined)	none
CC(C)Oc1ccc(Nc2ncnc3ccccc23)cc1	Lmaj promast 56
COCCn1c(N)c(N(Cc2ccccc2)C(=O)c2oc3ccccc3c2C)c(=O)[nH]c1=O	none
Cc1[nH]c2c(C)cccc2c1CCNS(=O)(=O)c1cccc([N+](=O)[O-])c1	none
CCc1ccc(NC(=S)NC(=O)CC(C)C)cc1	none
COc1ccc(CCNc2nc(=S)[nH]c3cc(OC)c(OC)cc23)cc1OC	none
CC(=O)OCC1OC(OC(C)=O)C(NC(=O)c2cccnc2)C(OC(C)=O)C1OC(C)=O (centres undefined)	none
Cc1ccc(-n2ncc3c(NNC(=O)Cc4ccccc4)ncnc32)cc1	none
COc1cc(C2c3c(oc4ccccc4c3=O)C(=O)N2Cc2ccncc2)ccc1O (centres undefined)	none
CCOC(=O)c1c(NC(=O)c2cc(-c3ccc(O)cc3)on2)sc(C(C)=O)c1C	none
COc1ccc(-n2c(SCC(=O)NNC(=O)c3ccc(C)cc3)nnc2-c2ccncc2)cc1	none
COc1cc(CO)ccc1OCC(=O)Nc1ccc(Br)cc1	none
CNC(=O)c1ccc(-c2ccc(F)cc2)s1	none
COc1cc(-c2nnc(CSc3nnc(Nc4ccc(Oc5ccccc5)cc4)s3)o2)cc(OC)c1OC	Lmaj promast 77
Cc1nc(NC2=NCN(Cc3cccnc3)CN2)nc2c(C)cccc12	none (no result: WT yeast gro inh, Lmaj promast)
Cc1ccc(/C=N/Nc2nc(N3CCCCC3)nc(N3CCCCC3)n2)o1	none
COc1ccc(Br)cc1C(=O)Nc1cc(C)cc(C)c1	none
Clc1ccc(C2CC(c3ccco3)n3ncnc3N2)cc1Cl (centres undefined)	Lmaj promast 51
Cc1cccc(NC(=S)N2CCCCCC2)c1	none
Cc1ccc(C)c(NC(=O)c2ccccc2C(=O)c2ccccc2)c1	WT yeast gro inh 62.8
CC(C)c1cc(CNC(=O)CC2C(=O)NCCN2CC2CCCCC2)on1 (centres undefined)	none
O=C(CC(c1ccccc1)c1cc(Br)ccc1O)NCc1ccco1 (centres undefined)	Lmaj promast 99
O=C(NCCN1CCCC1)c1ccc(Cl)cc1	none
